Measured values from different studies.
Target: Serine/threonine-protein kinase BRSK2 (BRSK2, Homo sapiens, UniProt Q8IWQ3)
Sequence (Q8IWQ3 1-736, as in one of the studies): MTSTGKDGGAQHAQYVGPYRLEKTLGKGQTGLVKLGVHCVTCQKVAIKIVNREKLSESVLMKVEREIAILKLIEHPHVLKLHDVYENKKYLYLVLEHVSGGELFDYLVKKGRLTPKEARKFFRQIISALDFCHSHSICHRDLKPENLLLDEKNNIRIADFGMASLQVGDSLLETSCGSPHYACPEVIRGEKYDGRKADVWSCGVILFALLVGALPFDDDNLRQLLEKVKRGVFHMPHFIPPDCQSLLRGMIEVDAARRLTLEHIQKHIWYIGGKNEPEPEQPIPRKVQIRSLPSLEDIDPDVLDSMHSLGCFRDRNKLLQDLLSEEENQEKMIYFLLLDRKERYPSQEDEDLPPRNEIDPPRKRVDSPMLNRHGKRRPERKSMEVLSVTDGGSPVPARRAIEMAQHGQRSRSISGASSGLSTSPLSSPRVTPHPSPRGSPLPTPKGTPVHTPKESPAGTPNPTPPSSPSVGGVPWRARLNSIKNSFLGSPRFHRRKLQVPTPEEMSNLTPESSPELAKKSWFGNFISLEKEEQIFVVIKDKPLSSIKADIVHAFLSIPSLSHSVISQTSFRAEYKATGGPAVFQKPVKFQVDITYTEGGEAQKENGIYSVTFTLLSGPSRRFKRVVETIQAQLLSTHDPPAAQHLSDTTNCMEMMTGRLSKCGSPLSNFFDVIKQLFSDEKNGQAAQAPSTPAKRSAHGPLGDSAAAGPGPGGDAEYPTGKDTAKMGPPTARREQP

Compound	read-out	mode	method	concentration	measurement	result
N#CC1(c2ccccn2)CCN(Cc2cc(C(=O)O)c(=O)n3ccccc23)CC1	cell-free assay	–	competition with immobilised ligand	1 µM	remaining binding	100%
COc1ncccc1-c1cnn2ccc(N3CCN(C(=O)OC(C)C)CC3)nc12	binding	–	competition with immobilised ligand	1 µM	remaining binding	82%
CC(C)(C)c1cc(C=C(C#N)C#N)cc(Br)c1O	enzyme activity	inhibitor	–	0.5 µM	remaining activity	94.5%
Cc1nn(C)cc1-c1nc2c(N3CCN(Cc4ccc(Cl)cc4)CC3)c(Cl)cnc2[nH]1	binding	–	competition with immobilised ligand	1 µM	remaining binding	100%
COc1cc(Nc2ncc(F)c(Nc3ccc4c(n3)NC(=O)C(C)(C)O4)n2)cc(OC)c1OC	binding	–	competition with immobilised ligand	10 µM	inhibition	0%
Cn1cncc1[C@@](O)(COc1ccc(C#N)cc1-c1ccc(OC(F)(F)F)cc1)c1ccc(C#N)cc1	cell-free assay	–	competition with immobilised ligand	1 µM	remaining binding	100%
O=c1[nH]c2ccccc2n1C1CCN(Cc2ccc(-c3[nH]c4cc5ncnc5cc4nc3-c3ccccc3)cc2)CC1	cell-free assay	–	–	0.5 µM	remaining signal	106%
Nc1ncc(-c2nc(N3CCOCC3)nc(N3CCOCC3)n2)c(C(F)F)n1	binding	–	competition with immobilised ligand	10 µM	remaining binding	92%
